In ChEMBL document CHEMBL5058577, “EUbOPEN Chemogenomics Library 2 (Multiplex)” (2022):

Tested on: Fibroblast
Assay: Multiplex assay against human fibroblast
Assay type: toxicity, cell-based
How it was run: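 Per cents of healthy-nucleus cells form the tubulin, mitochondrial-mass and membrane-permeability phenotype values. Live cells were stained at seeding with Hoechst33342, BioTracker Green Microtubule Cytoskeleton Dye, MitoTracker Red and Annexin V Alexa Fluor 680. After compound addition they were imaged on a CQ1 microscope at 37°C and 5% CO2, and CellPathfinder machine-learning gating split them into Hoechst high-intensity objects or normal cells, normal cells into healthy, pyknosed or fragmented nuclei, and pyknosed cells into mitotic or apoptotic.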

[1] = 12 h, 1 µM, compound concentration 1 uM, replicate 1
[2] = 12 h, 1 µM, compound concentration 1 uM, replicate 2
[3] = 12 h, 10 µM, compound concentration 10 uM, replicate 1
[4] = 12 h, 10 µM, compound concentration 10 uM, replicate 2
[5] = 24 h, 1 µM, compound concentration 1 uM, replicate 1
[6] = 24 h, 1 µM, compound concentration 1 uM, replicate 2
[7] = 24 h, 10 µM, compound concentration 10 uM, replicate 1
[8] = 24 h, 10 µM, compound concentration 10 uM, replicate 2
[9] = 48 h, 1 µM, compound concentration 1 uM, replicate 1
[10] = 48 h, 1 µM, compound concentration 1 uM, replicate 2
[11] = 48 h, 10 µM, compound concentration 10 uM, replicate 1
[12] = 48 h, 10 µM, compound concentration 10 uM, replicate 2

## COc1ccc2[nH]c(I)c(CCNC(C)=O)c2c1 [IODOMELATONIN]
[1]
  Population Apoptotic (%): 53%
  Population Fragmented Nuclei (%): 15%
  Population Healthy Nuclei (%): 64%
  Population Hoechst High Intensity Objects (%): 2%
  Population Membrane Permeable-Phenotype (%): 4%
  Population Mitochondria Different-Phenotype (%): 4%
  Population Mitotic Cells (%): 46%
  Population Normal (%): 97%
  Population Pyknosed Nuclei (%): 19%
  Population Tubulin-Different-Phenotype (%): 28%
  Total Cell Count: 137
[2]
  Population Apoptotic (%): 32%
  Population Fragmented Nuclei (%): 23%
  Population Healthy Nuclei (%): 60%
  Population Hoechst High Intensity Objects (%): 5%
  Population Membrane Permeable-Phenotype (%): 7%
  Population Mitochondria Different-Phenotype (%): 3%
  Population Mitotic Cells (%): 68%
  Population Normal (%): 94%
  Population Pyknosed Nuclei (%): 15%
  Population Tubulin-Different-Phenotype (%): 33%
  Total Cell Count: 173
[3]
  Population Apoptotic (%): 35%
  Population Fragmented Nuclei (%): 14%
  Population Healthy Nuclei (%): 64%
  Population Hoechst High Intensity Objects (%): 2%
  Population Membrane Permeable-Phenotype (%): 2%
  Population Mitochondria Different-Phenotype (%): 6%
  Population Mitotic Cells (%): 64%
  Population Normal (%): 97%
  Population Pyknosed Nuclei (%): 21%
  Population Tubulin-Different-Phenotype (%): 20%
  Total Cell Count: 148
[4]
  Population Apoptotic (%): 30%
  Population Fragmented Nuclei (%): 38%
  Population Healthy Nuclei (%): 44%
  Population Hoechst High Intensity Objects (%): 3%
  Population Membrane Permeable-Phenotype (%): 5%
  Population Mitochondria Different-Phenotype (%): 0%
  Population Mitotic Cells (%): 69%
  Population Normal (%): 96%
  Population Pyknosed Nuclei (%): 17%
  Population Tubulin-Different-Phenotype (%): 43%
  Total Cell Count: 157
[5]
  Population Apoptotic (%): 62%
  Population Fragmented Nuclei (%): 16%
  Population Healthy Nuclei (%): 63%
  Population Hoechst High Intensity Objects (%): 0%
  Population Membrane Permeable-Phenotype (%): 0%
  Population Mitochondria Different-Phenotype (%): 7%
  Population Mitotic Cells (%): 37%
  Population Normal (%): 99%
  Population Pyknosed Nuclei (%): 20%
  Population Tubulin-Different-Phenotype (%): 27%
  Total Cell Count: 134
[6]
  Population Apoptotic (%): 57%
  Population Fragmented Nuclei (%): 26%
  Population Healthy Nuclei (%): 57%
  Population Hoechst High Intensity Objects (%): 5%
  Population Membrane Permeable-Phenotype (%): 6%
  Population Mitotic Cells (%): 42%
  Population Normal (%): 94%
  Population Pyknosed Nuclei (%): 15%
  Population Tubulin-Different-Phenotype (%): 39%
  Total Cell Count: 176
[7]
  Population Apoptotic (%): 35%
  Population Fragmented Nuclei (%): 16%
  Population Healthy Nuclei (%): 58%
  Population Hoechst High Intensity Objects (%): 2%
  Population Membrane Permeable-Phenotype (%): 1%
  Population Mitochondria Different-Phenotype (%): 4%
  Population Mitotic Cells (%): 64%
  Population Normal (%): 97%
  Population Pyknosed Nuclei (%): 24%
  Population Tubulin-Different-Phenotype (%): 30%
  Total Cell Count: 143
[8]
  Population Apoptotic (%): 24%
  Population Fragmented Nuclei (%): 38%
  Population Healthy Nuclei (%): 41%
  Population Hoechst High Intensity Objects (%): 4%
  Population Membrane Permeable-Phenotype (%): 10%
  Population Mitochondria Different-Phenotype (%): 1%
  Population Mitotic Cells (%): 75%
  Population Normal (%): 95%
  Population Pyknosed Nuclei (%): 20%
  Population Tubulin-Different-Phenotype (%): 40%
  Total Cell Count: 149
[9]
  Population Apoptotic (%): 76%
  Population Fragmented Nuclei (%): 16%
  Population Healthy Nuclei (%): 64%
  Population Hoechst High Intensity Objects (%): 3%
  Population Membrane Permeable-Phenotype (%): 0%
  Population Mitochondria Different-Phenotype (%): 4%
  Population Mitotic Cells (%): 23%
  Population Normal (%): 96%
  Population Pyknosed Nuclei (%): 18%
  Population Tubulin-Different-Phenotype (%): 22%
  Total Cell Count: 147
[10]
  Population Apoptotic (%): 42%
  Population Fragmented Nuclei (%): 30%
  Population Healthy Nuclei (%): 55%
  Population Hoechst High Intensity Objects (%): 4%
  Population Membrane Permeable-Phenotype (%): 5%
  Population Mitochondria Different-Phenotype (%): 0%
  Population Mitotic Cells (%): 57%
  Population Normal (%): 95%
  Population Pyknosed Nuclei (%): 13%
  Population Tubulin-Different-Phenotype (%): 40%
  Total Cell Count: 163
[11]
  Population Apoptotic (%): 60%
  Population Fragmented Nuclei (%): 29%
  Population Healthy Nuclei (%): 56%
  Population Hoechst High Intensity Objects (%): 7%
  Population Membrane Permeable-Phenotype (%): 1%
  Population Mitochondria Different-Phenotype (%): 1%
  Population Mitotic Cells (%): 40%
  Population Normal (%): 92%
  Population Pyknosed Nuclei (%): 13%
  Population Tubulin-Different-Phenotype (%): 22%
  Total Cell Count: 159
[12]
  Population Apoptotic (%): 38%
  Population Fragmented Nuclei (%): 48%
  Population Healthy Nuclei (%): 38%
  Population Hoechst High Intensity Objects (%): 2%
  Population Membrane Permeable-Phenotype (%): 10%
  Population Mitochondria Different-Phenotype (%): 5%
  Population Mitotic Cells (%): 61%
  Population Normal (%): 98%
  Population Pyknosed Nuclei (%): 12%
  Population Tubulin-Different-Phenotype (%): 57%
  Total Cell Count: 150
